PAFAH1B2 inh – inhibitors of human PAFAH1B2; P68402; recombinant PAFAH1B2, FP-rhodamine activity probe, fluorescence polarization; inhibition, % at 3.39 µM; hit rate 1.2% among 340,000;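 active = inhibition above the mean of all tested compounds plus 3 SD, cut at about 24% in these data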;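 also: 0% = enzyme with DMSO and 100% = wells lacking PAFAH1B2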
PREPL inhibitor – human PREPL enzyme inhibition. hit rate 0.68% among 320,000. Q4J6C6. inhibition, % at 5.96 µM. recombinant PREPL, fluorescence polarization activity-based probe; in the data active = inhibition above about 43%;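 also: 0% = enzyme with DMSO and 100% = wells lacking enzyme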
Target sequence (Q4J6C6 whole entry, looked up): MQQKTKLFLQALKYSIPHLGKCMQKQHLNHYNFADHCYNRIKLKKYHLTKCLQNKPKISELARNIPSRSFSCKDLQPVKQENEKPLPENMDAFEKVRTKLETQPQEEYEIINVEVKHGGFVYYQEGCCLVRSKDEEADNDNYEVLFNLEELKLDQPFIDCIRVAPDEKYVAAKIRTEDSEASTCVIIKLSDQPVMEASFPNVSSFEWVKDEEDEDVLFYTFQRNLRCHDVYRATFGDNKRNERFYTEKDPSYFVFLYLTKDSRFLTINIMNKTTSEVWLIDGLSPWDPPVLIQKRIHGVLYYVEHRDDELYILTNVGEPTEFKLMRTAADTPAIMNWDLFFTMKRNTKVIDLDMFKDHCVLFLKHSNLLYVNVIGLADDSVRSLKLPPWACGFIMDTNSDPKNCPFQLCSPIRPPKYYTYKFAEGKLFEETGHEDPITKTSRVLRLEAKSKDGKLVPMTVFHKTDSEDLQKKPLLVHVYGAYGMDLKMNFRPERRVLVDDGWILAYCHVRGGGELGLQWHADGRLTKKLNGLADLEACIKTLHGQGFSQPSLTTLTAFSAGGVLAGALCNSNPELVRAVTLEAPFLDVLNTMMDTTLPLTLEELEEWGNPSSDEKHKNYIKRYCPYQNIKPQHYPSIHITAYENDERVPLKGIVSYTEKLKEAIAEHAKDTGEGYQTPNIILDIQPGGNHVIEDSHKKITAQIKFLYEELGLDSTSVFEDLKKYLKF
pPAFAH inh – inhibitors of human plasma PAF acetylhydrolase (pPAFAH) | AID 463082 | hit rate 1.5% among 330,000 | Q13093 | recombinant pPAFAH, FP-rhodamine probe fluorescence polarization | inhibition, % at 3.39 µM;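 active = inhibition above the mean inhibition across the screen plus 3 SD, cut at about 25% in these data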;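 also: inhibitors block binding of the rhodamine activity-based probe so polarization drops; 0% = enzyme with DMSO and 100% = wells lacking pPAFAH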
PAFAH1B3 FP inh – blocks human PAF acetylhydrolase 1B catalytic subunit 3. AID 492972. hit rate 0.28% among 340,000. Q15102. inhibition, % at 3.39 µM. recombinant PAFAH1B3, FP-rhodamine probe, fluorescence polarization;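 active = inhibition above the screen-wide average of all tested compounds plus 3 SD, cut at about 25% in these data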;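 also: 0% = enzyme with DMSO only and 100% = wells lacking PAFAH1B3 protein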
Apaf1 inhib – blocks human Apaf-1 apoptosome activity; reconstituted apoptosome caspase-3 activity, DEVD-Rh110 fluorescence; O14727; inhibition, % at 20 µM; AID 489030; hit rate 0.71% among 330,000; active = inhibition of at least 40% at 20 µM;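 also: plate controls were DMSO wells for no effect and DEVD-CHO caspase inhibitor wells for full effect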
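Medium: Hepes buffer, pH 7.5 / System: biochemical Apaf-1 apoptosome reconstitution / Measured by: Rh110 fluorescence, excitation 480 nm, emission 540 nm / Times: compound with Apaf-1, dATP, procaspase-3 30 min, then 50 min reaction, room temperature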
PAFAH2 FP inh – inhibitors of human PAFAH2; Q99487; recombinant PAFAH2, FP-rhodamine activity probe, fluorescence polarization; inhibition, % at 3.39 µM; hit rate 0.99% among 340,000; AID 492956;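 active = inhibition above the mean over all tested compounds plus 3 SD, cut at about 30% in these data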;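 also: inhibitors block probe labeling of enzyme so polarization drops; 0% = enzyme with DMSO and 100% = wells lacking PAFAH2 protein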
Apaf-1 inh conf2 – Apaf-1 inhibition, single-dose confirmed | reconstituted apoptosome, caspase-3 DEVD-Rh110 fluorescence | shares compounds with Apaf1 inhib | hit rate 25% among 1,800 | inhibition, % at 20 µM;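 active = mean inhibition of at least 40% at 20 µM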;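 also: plate controls were DMSO wells for no effect and DEVD-CHO caspase inhibitor control wells for full effect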
Rh110 interf inh – interferes with Rh110 fluorescence, flagging false Apaf-1 inhibitors. activation (fluorescence interference), % at 20 µM. Rh110 fluorescence interference, quenched caspase reaction. 1,800 tested, under 10 active. shares compounds with Apaf1 inhib;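 active = signal rise of 40% or more at 20 µM, treated as a fluorescence artifact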
PAFAH2 confirm – confirmation of human PAFAH2 inhibitors; recombinant PAFAH2, FP-rhodamine activity probe, fluorescence polarization; inhibition, % at 3.39 µM; shares compounds with PAFAH2 FP inh; AID 493030; hit rate 65% among 2,300;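 active = mean inhibition over three repeats above a set limit taken from the earlier primary screen, cut at about 30% in these data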;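 also: inhibitor blocks binding of rhodamine activity probe so polarization falls; 0% = enzyme with DMSO and 100% = wells lacking PAFAH2 protein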
PAFAH1B3 confirm – PAFAH1B3 (human) inhibition, confirmed. shares compounds with PAFAH1B3 FP inh. recombinant PAFAH1B3, FP-Rh activity-based probe, fluorescence polarization. inhibition, % at 3.39 µM. hit rate 30% among 390;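 active = average inhibition over triplicate runs above the hit cutoff set in the earlier primary screen, cut at about 25% in these data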;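 also: 0% = enzyme with DMSO and 100% = wells lacking PAFAH1B3 protein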
Numbers without * were called inactive; . = no result shown. An excerpt weighted towards active compounds, which were near 3.5% of everything screened.

SMILES	PAFAH1B2 inh	PREPL inhibitor	pPAFAH inh	PAFAH1B3 FP inh	Apaf1 inhib	PAFAH2 FP inh	PAFAH2 confirm	others
Cc1ccc(N2CC(C(=O)Nc3c4c(nn3C(C)(C)C)CS(=O)(=O)C4)CC2=O)cc1C (centres undefined)	-3	12	5	-3	-3	158*	0
O=C(COC(=O)/C=C/c1ccc(S(=O)(=O)N2CCOCC2)cc1)Nc1ccc(F)c(F)c1F	4	12	5	3	-7	33*	34*
S=C(Nc1ccc2nsnc2c1)N1CCCCCC1	9	8	2	32*	93*	15	.	Apaf-1 inh conf2=12;Rh110 interf inh=5;PAFAH1B3 confirm=10
Cc1ccc(C(=O)c2coc3ccc(O)c(Cl)c23)cc1	1	10	3	7	7	10	.
Cc1cc(OC(=O)c2ccc(C)c(C)c2)c([N+](=O)[O-])c(=O)[nH]1	2	7	5	6	-6	1	.
O=C(CN1CCN(c2ccccn2)CC1)Nc1ccc(Cl)c(C(F)(F)F)c1	5	6	7	6	8	2	.
Cn1c(NCCO)nc2c1c(=O)n(Cc1cccc(Cl)c1)c(=O)n2C	10	13	1	4	0	3	.
COC(=O)c1cc(COC(=O)c2ccc(OC)c(S(=O)(=O)N3CCCC3)c2)oc1C	2	.	.	8	.	41*	23
O=C(COC(=O)/C=C/c1ccco1)NCc1ccccc1Cl	7	-1	0	7	1	75*	63*
COc1ccc(-c2cc(C3CC3)nc(N)c2C#N)cc1	4	-6	11	1	10	1	.
O=c1cc(-c2ccccc2)nc2nc(-c3ccco3)[nH]n12	11	-1	6	7	7	42*	7
Cc1cccc(C(=O)O/N=C(\N)Cc2ccc([N+](=O)[O-])cc2)c1	0	0	15	5	12	37*	30
O=C(COC(=O)c1ccco1)Nc1cc(S(=O)(=O)N2CCOCC2)ccc1Cl	6	14	0	8	-3	58*	35*
C=CCN(CC=C)C(=S)Nc1ccc2nsnc2c1	17	6	1	59*	96*	17	.	Apaf-1 inh conf2=9;Rh110 interf inh=-5;PAFAH1B3 confirm=4
CC(C)Oc1ccc(C(CCN)C2CCCCC2)cc1 (centres undefined)	3	28	2	4	6	-3	.
CCc1ccccc1NC(=O)COC(=O)C1C2CC3OC(=O)C1C3C2 (centres undefined)	1	-7	0	5	9	40*	31*
Cc1cccc(C(=O)OCC(=O)NCc2cccs2)c1	-4	2	6	3	5	41*	29
O=C(COc1ncnc2ccccc12)NCCc1ccc(F)cc1	4	-14	0	6	-10	3	.
Cc1ccc(C(=O)C2=C(O)C(=O)N(CC3CCCO3)C2c2ccccc2F)o1 (centres undefined)	1	-11	0	6	5	18	.
N#CC1(NC(=O)COC(=O)c2ccc(-c3ccc(O)cc3)cc2)CCCCC1	-2	2	7	0	-2	76*	72*
O=C(COC(=O)/C=C/c1ccc(F)cc1)Nc1cccc(S(=O)(=O)N2CCCC2)c1	-1	4	1	0	11	53*	44*
CCCCCC(=O)O/N=C(\C)c1ccn(S(=O)(=O)c2ccccc2)c1	17	6	13	5	24	-5	.
CCN1CCCC1CNS(=O)(=O)c1c(C)cc(C)cc1C (centres undefined)	-3	-65	-1	6	7	4	.
CN(C)S(=O)(=O)c1ccc(Cl)c(C(=O)OCC(=O)NC(=O)c2cccn2C)c1	-5	2	1	-2	-1	5	.
COc1cc(OC)c(N2CC(C(=O)NCCC3=CCCCC3)CC2=O)cc1Cl (centres undefined)	12	7	1	0	4	2	.
SMILES	PAFAH1B2 inh	PREPL inhibitor	pPAFAH inh	PAFAH1B3 FP inh	Apaf1 inhib	PAFAH2 FP inh	PAFAH2 confirm	others
COc1ccccc1N=C1SCC(=O)N1c1ccccc1OC	0	4	1	5	-2	7	.
Cc1cc(OC(C)C(=O)NCc2cccnc2)c2c(C)cc(=O)oc2c1 (centres undefined)	-4	9	-3	7	5	-6	.
O=C(COC(=O)c1ccccc1C(=O)c1ccccc1)NCCc1ccc(Cl)cc1Cl	3	5	13	7	10	71*	58*
NC(=O)CSc1nc2c(c(=O)n1-c1ccccc1)C1(CCCCC1)Cc1ccccc1-2	4	-3	3	4	19	-3	.
CCOc1ccccc1C=C1SC(=S)N(CC)C1=O	-3	.	.	12	.	-2	.
O=C(NN=Cc1c(O)ccc2ccccc12)c1ccncc1	4	.	.	18	.	-1	.
O=c1oc(-c2ccccc2NS(=O)(=O)c2ccc3ccccc3c2)nc2ccccc12	4	3	-6	-20	6	36*	40*
Cn1c(=O)n(C)c2cc(S(=O)(=O)Nc3cc(Cl)ccc3O)ccc21	0	4	6	-4	9	-3	.
COc1ccccc1NC(=O)COC(=O)/C=C/c1ccc(OC)c(OC)c1	5	0	4	8	0	37*	22
CC1C/C(=N/N2C(=O)CSC2=S)CC(C)(C)C1 (centres undefined)	19	7	-4	7	-6	6	.
COc1ccc(C(=O)OCC(=O)NC(C)CCc2ccccc2)cc1OC (centres undefined)	6	-11	11	-2	1	74*	71*
CCC(C)(C)NC(=O)C(c1ccc(C)cc1)N(CC1CCCO1)C(=O)c1csnn1 (centres undefined)	0	-4	-2	7	6	2	.
CCCCn1c(NC(=O)c2ccc(Br)o2)c(S(=O)(=O)c2ccccc2)c2nc3ccccc3nc21	22	3	-1	50*	71*	17	.	Apaf-1 inh conf2=31;Rh110 interf inh=-2;PAFAH1B3 confirm=9

High-throughput results as filed in PubChem BioAssay.
